Measured values pooled from the literature.
Compare with care: the assays were run in different laboratories.
Cell line: NCI-H460
Effect on: cell growth or viability

| Structure (SMILES) | technique | tested at | time | measurement | result |
| --- | --- | --- | --- | --- | --- |
| COc1cc(-c2ccc(-c3ccc(C(=N)N)nc3)s2)cc(OC)c1OC | SRB |  |  | GI50 | 2100 nM |
| COc1cccc(Oc2ccccc2NC(=O)CNC(=O)c2cccc3ccccc23)c1 | SRB |  | 48 h | GI50 | 295 nM |
| COc1ccc(C(=O)/C=C/c2cccc3ccccc23)cc1S(N)(=O)=O | SRB |  | 48 h | GI50 | 1800 nM |
| C=CC(=O)Nc1cc(Nc2nc(N3CCc4sccc4C3)c3cccnc3n2)c(OC)cc1N(C)C | MTT |  |  | IC50 | > 50000 nM |
| COc1ccc(C(=O)/C=C/c2ccc3ccccc3c2)cc1S(N)(=O)=O | SRB |  | 48 h | GI50 | 3000 nM |
| CCCc1n(Cc2ccc3ccccc3n2)cc[n+]1Cc1ccc2ccccc2c1 | SRB |  |  | TGI | 10600 nM |
| C=C(Cl)C(=O)Nc1cc(Nc2nc(N3CCSCC3)c3sccc3n2)c(OC)cc1N(C)CCN(C)C | MTT |  |  | IC50 | 1320 nM |
| COc1ccc(C(=O)/C=C/c2cccc(Cl)c2Cl)cc1S(N)(=O)=O | SRB |  | 48 h | GI50 | 1900 nM |
| Cc1n(Cc2ccc3ccccc3n2)cc[n+]1Cc1ccc2ccccc2c1 | SRB |  |  | TGI | 14400 nM |
| C=CC(=O)Nc1cccc(Oc2nc(Nc3ccc(N4CCN(C)CC4)cc3)nc3ccsc23)c1 | MTT |  |  | IC50 | 642 nM |
| CCc1n(Cc2ccc3ccccc3n2)cc[n+]1Cc1ccc2ccccc2n1 | SRB |  |  | TGI | 11900 nM |
| C=CC(=O)Nc1cc(Nc2nc(N3CCc4sccc4C3)c3cccnc3n2)c(OC)cc1N1CCC(N(C)C)CC1 | MTT |  |  | IC50 | 558 nM |
| COc1ccc(-c2ccc(-c3ccc(C(=N)N)nc3)s2)cc1Cl | SRB |  |  | GI50 | 1800 nM |
| CCCCc1n(Cc2ccc3ccccc3n2)cc[n+]1Cc1ccc2ccccc2n1 | SRB |  |  | TGI | 11600 nM |
| COc1ccc(C(=O)/C=C/c2ccccc2Br)cc1S(N)(=O)=O | SRB |  | 48 h | GI50 | 2000 nM |
| C=C(c1ccc(C(=O)O)cc1)c1cc2c(cc1C)C(C)(C)CCC2(C)C | MTT |  | 72 h | EC50 | 52000 nM |
| S=C([S][Au-][P+](CCCCCC[P+]([Au-][S]C(=S)n1cccn1)(c1ccccc1)c1ccccc1)(c1ccccc1)c1ccccc1)n1cccn1 | SRB |  |  | GI50 | 1430 nM |
| COc1ccccc1/C=C/C(=O)c1ccc(OC)c(S(N)(=O)=O)c1 | SRB |  | 48 h | GI50 | 2100 nM |
| C=CC(=O)Nc1cc(Nc2nc(N3CCc4sccc4C3)c3cccnc3n2)c(OC)cc1N1CCN(C(C)=O)CC1 | MTT |  |  | IC50 | > 50000 nM |
| COc1ccc(C(=O)/C=C/c2cc3c(cc2Br)OCO3)cc1S(N)(=O)=O | SRB | 10 µM |  | inhibition | 100% |
| C=C(Cl)C(=O)Nc1cc(Nc2nc(N3CCOCC3)c3sccc3n2)c(OC)cc1N(C)CCN(C)C | MTT |  |  | IC50 | 1840 nM |
